What was measured:
[1] = molecular target: T1, Sex hormone-binding globulin (Homo sapiens) (UniProt P04278); assay: Association […] constant for human sex hormone-binding globulin (SHBG)
T1 sequence (whole entry): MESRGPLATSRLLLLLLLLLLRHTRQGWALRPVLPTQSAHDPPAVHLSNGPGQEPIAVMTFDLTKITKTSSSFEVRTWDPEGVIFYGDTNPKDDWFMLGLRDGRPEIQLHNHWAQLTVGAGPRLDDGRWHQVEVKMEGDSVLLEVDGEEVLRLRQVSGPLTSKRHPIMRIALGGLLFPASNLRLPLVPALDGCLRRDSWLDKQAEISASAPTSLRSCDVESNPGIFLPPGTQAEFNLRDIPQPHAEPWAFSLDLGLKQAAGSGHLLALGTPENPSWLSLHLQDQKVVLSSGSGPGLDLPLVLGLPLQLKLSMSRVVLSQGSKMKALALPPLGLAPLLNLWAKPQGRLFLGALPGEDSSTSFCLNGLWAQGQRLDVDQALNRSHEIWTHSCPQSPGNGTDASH

[2] = molecular target: T1, Sex hormone-binding globulin (Homo sapiens); assay: Relative binding affinity for human sex hormone-binding globulin (SHBG) compared to testosterone
Method in brief: (§1)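 Human pregnancy serum diluted 1:200 (about 1 nM SHBG), stripped of endogenous steroid with dextran-coated charcoal, mixed with [3H]DHT at 10 nM. Triplicate test compound added, incubated overnight at room temperature. Dextran-coated charcoal slurry then added for 10 min at 0°C and centrifuged to separate bound from free label. Bound label counted by scintillation and expressed relative to the no-competitor control.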

[3] = molecular target: T1, Sex hormone-binding globulin (Homo sapiens); assay: Relative binding affinity towards human sex hormone-binding globulin (SHBG) compared to estradiol; method in brief: as §1
[4] = molecular target: T2, Sex hormone-binding globulin (Homo sapiens, UniProt P04278); assay: Inhibitory concentration against [3H]-DHT binding to human sex hormone-binding globulin (SHBG); method in brief: as §1
T2 sequence (P04278 whole entry): T1 sequence (whole entry)

[5] = molecular target: T1, Sex hormone-binding globulin (Homo sapiens); assay: In vitro inhibition of [3H]DHT binding to human sex hormone-binding globulin (SHBG); design: concentration or dose not given beside the values; method in brief: as §1

| Compound | Reduction [5] [%] | further results |
| --- | --- | --- |
| O=C(Cc1ccc(O)cc1)c1ccc(O)cc1O | 95 | Ka [1]: 1.2e+06 M⁻¹; relative binding affinity (RBA) [2]: 1150; relative binding affinity (RBA) [3]: 4530; IC50 [4]: 13.6 µM |
| O=C(/C=C/c1cccnc1)c1ccc(O)cc1 | 57 |  |
| C[C@H]1CC[C@H]2[C@@](C)(CO)[C@H](O)CC[C@]2(C)[C@@]12CC[C@@](C)(CO)O2 | 6 |  |
| O=C1C=CC2=C3c4ccc(O)cc4OC[C@]3(O)CC2=C1 | 27 |  |
| CC[C@@H](O)c1ccc(OC[C@H](O)CN2CCCCC2)c(OC)c1 | 5 |  |
| C=C1CC[C@H]2[C@](C)(CO)[C@H](O)CC[C@@]2(C)[C@@H]1C/C=C1/C(=O)OC[C@@H]1O | 0 |  |
| O=C1C=CC2=C3c4cc(O)c(O)cc4C[C@@]3(O)COC2=C1O | 6 |  |
| C[C@H]1CC[C@H]2[C@@](C)(CO)[C@@H](O)CC[C@]2(C)[C@@]12CC[C@](CO)(CC(=O)O)O2 | 2 |  |
| O=C1C=CC2=N[C@@]34CCCC[C@@H]3[C@@H](c3ccc(O)cc3)C=C(c3ccccc3)N4C2=C1 | 0 |  |
| C=C1CC[C@H]2[C@](C)(CO)[C@H](O)CC[C@@]2(C)[C@@H]1C/C=C1/C(=O)OC[C@H]1O | 7 |  |
| CN1CCc2cc(O)c(O)cc2[C@H]1Cc1ccc(O)c(O)c1 | 14 |  |
| CC1(C)CC2(CC(C)(C)c3cc(O)c(O)cc32)c2cc(O)c(O)cc21 | 48 |  |
| C[C@H]1CC[C@@H]2[C@](C)(CO)[C@H](O)CC[C@@]2(C)[C@]12CC[C@@]1(CCOC1)O2 | 11 |  |
| CC(=O)c1c(O)c(C)c(O)c2c1OC1=CC(=O)[C@H](C(C)=O)C(=O)[C@]12C | 4 |  |
| O=C(Cc1ccc2cccnc2c1)c1ccc(O)cc1O | 0 |  |
| C[C@H]1CC[C@@H]2[C@](C)(CO)[C@H](O)CC[C@@]2(C)[C@@]12C[C@@]1(COC(=O)C1)CO2 | 9 |  |
| COc1cc2c(cc1O)CCN(C[C@@H](O)CNCCO)[C@H]2C | 12 |  |
| CC1=C[C@@H](C)[C@@]2(CO)CO[C@@H](c3ccc(O)cc3)[C@@H]1[C@H]2C | 56 | Ka [1]: 130000 M⁻¹; relative binding affinity (RBA) [2]: 125; relative binding affinity (RBA) [3]: 493; IC50 [4]: 124 µM |
| C=C1CC[C@H]2[C@](C)(CO)[C@H](O)CC[C@@]2(C)[C@@H]1/C=C/C1=CCOC1=O | 0 |  |

Second part, led by results:

| Reduction [5] [%] | Compound | further results |
| --- | --- | --- |
| 0 | CC[C@H](NC(=O)Cc1c(C)c2ccc(O)cc2oc1=O)C(=O)O |  |
| 42 | CC(=O)Oc1ccc2c(C)c(C[C@H](C)O)c(=O)oc2c1 |  |
| 84 | COc1cc([C@H]2OC[C@]3(CO)[C@H](C)[C@H]2C(C)=C[C@@H]3C)ccc1O | Ka [1]: 730000 M⁻¹; relative binding affinity (RBA) [2]: 696; relative binding affinity (RBA) [3]: 2750; IC50 [4]: 22.4 µM |
| 0 | COC(=O)c1cc(CC(=O)c2ccc(O)cc2O)c(C)o1 |  |
| 0 | Cc1c(CC(=O)N[C@@H](C)C(=O)O)c(=O)oc2cc(O)ccc12 |  |
| 1 | Cc1cc(O)c(C(=O)/C=C/c2ccc(O)c([N+](=O)[O-])c2)c(=O)o1 |  |
| 2 | COc1cc(/C=C/C(=O)c2c(O)cc(C)oc2=O)ccc1O |  |
| 46 | Cc1c(CCC(=O)O)c(=O)oc2c(C)c(O)ccc12 |  |
| 10 | COC(=O)c1ccc(CC(=O)c2ccc(O)cc2O)o1 |  |

Reference: ChEMBL document CHEMBL1143630, “Successful in silico discovery of novel nonsteroidal ligands for human sex hormone binding globulin” (J Med Chem, 2005)
